# Measurements from ChEMBL document CHEMBL1123566, “Synthesis and cardiac electrophysiological activity of 2- and 3-[(substituted phenyl)alkyl]quinuclidines. Structure-activity relationships” (1987).
# Values joined by “and” are separate entries in the source; they are usually repeats but may differ in a detail not shown here. Equal entries are not always repeated.
# Experiments:
# Canis familiaris [1] = assay: Conduction time was determined by intraduodenal administration of two dosages of 3 mg/kg (high dose) of compound in anesthetized dogs. Value was reported for experiment 3; type: functional, Canis lupus familiaris
# Summary of the method: (§1)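 Anesthetized dogs given the compound intraduodenally, generally as two doses with the second a cumulative total (low/high). FRP and CT measured at 15, 30 and 45 min after dosing. HR and BP taken during nonpacing intervals. Values are percent change from control per animal. Activity criterion is FRP or CT prolonged ≥12%. Vehicle: 5% dextrose in water/tragacanth.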
# Canis familiaris [2] = assay: Heart rate was determined by intraduodenal administration of two dosages of 10 mg/kg of (high dose) compound in anesthetized dogs. Value was reported for experiment 3; type: functional, Canis lupus familiaris; summary of the method: as §1
# Canis familiaris [3] = assay: Heart rate was determined by intraduodenal administration of two dosages of 1 mg/kg of (low dose) compound in anesthetized dogs. Value was reported for experiment 2; type: functional, Canis lupus familiaris; summary of the method: as §1
# Canis familiaris [4] = assay: Heart rate was determined by intraduodenal administration of two dosages of 1 mg/kg of (low dose) compound in anesthetized dogs. Value was reported for experiment 3; type: functional, Canis lupus familiaris; summary of the method: as §1
# Canis familiaris [5] = assay: Left ventricular refractory period was determined by intraduodenal administration of two dosages (high/low) of 10 g/kg of compound in anesthetized dogs. Value was reported for experiment 3; type: functional, Canis lupus familiaris, Cardiac ventricle; conditions: in the assay text read “10 mg/kg” for “10 g/kg”
# Summary of the method: (§2)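 Anesthetized dogs, usually given two intraduodenal doses, with the second dose cumulative (low/high). Left ventricular FRP and CT were determined at 15, 30 and 45 min after dosing. HR and BP were measured during nonpacing intervals. Values are % change from control at low/high dose, for individual animals. The vehicle-stability set used 5% dextrose in water/tragacanth (n = 8).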
# Canis familiaris [6] = assay: Left ventricular refractory period was determined by intraduodenal administration of two dosages of 10 mg/kg of (high dose) compound in anesthetized dogs. Value was reported for experiment 1; type: functional, Canis lupus familiaris, Cardiac ventricle
# Summary of the method: (§3)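 Anesthetized dogs received two intraduodenal doses, the second cumulative (low dose/high dose). Left ventricular FRP and CT were measured 15, 30 and 45 min after dosing. Heart rate and mean blood pressure were taken during nonpacing intervals. Values are percent change from control. The vehicle was 5% dextrose in water/tragacanth. Activity was defined as ≥12% prolongation of FRP or CT.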
# Canis familiaris [7] = assay: Left ventricular refractory period was determined by intraduodenal administration of two dosages of 3 mg/kg of (high dose) compound in anesthetized dogs. Value was reported for experiment 2; type: functional, Canis lupus familiaris, Cardiac ventricle; summary of the method: as §2
# Canis familiaris [8] = assay: Mean arterial blood pressure was determined by intraduodenal administration of two dosages of 1 mg/kg of (low dose) compound in anesthetized dogs. Value was reported for experiment 3; type: functional, Canis lupus familiaris; summary of the method: as §2
# Canis familiaris [9] = assay: Mean arterial blood pressure was determined by intraduodenal administration of two dosages of 10 mg/kg of (high dose) compound in anesthetized dogs. Value was reported for experiment 1; type: functional, Canis lupus familiaris; summary of the method: as §3
# Canis familiaris [10] = assay: Mean arterial blood pressure was determined by intraduodenal administration of two dosages of 10 mg/kg of (high dose) compound in anesthetized dogs. Value was reported for experiment 3; type: functional, Canis lupus familiaris; summary of the method: as §2
# Canis familiaris [11] = assay: Mean arterial blood pressure was determined by intraduodenal administration of two dosages of 3 mg/kg of (high dose) compound in anesthetized dogs. Value was reported for experiment 2; type: functional, Canis lupus familiaris; summary of the method: as §2
# Canis familiaris [12] = assay: Mean arterial blood pressure was determined by intraduodenal administration of two dosages of 3 mg/kg of (low dose) compound in anesthetized dogs. Value was reported for experiment 1; type: functional, Canis lupus familiaris; summary of the method: as §3
# Canis familiaris [13] = species on record: Canis familiaris; assay: In vitro electrophysiological evaluation in canine cardiac ventricular muscle reported as maximum % change for functional refractory period (FRP) at 0.1-100 uM concentration range; set-up: species or system Canis lupus familiaris, Muscle tissue
# Canis familiaris [14] = species on record: Canis familiaris; assay: In vitro electrophysiological evaluation in canine cardiac ventricular muscle reported as maximum % change for conduction time(CT) at 0.1-10 uM concentration range; Minimal (<IO%increase or a decrease in CT); type: functional, Canis lupus familiaris, Muscle tissue
# Summary of the method: (§4)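 Canine right ventricular/papillary muscle strips in oxygenated Tyrode's, extracellular extra-stimulus conduction-interval method. FRP and CT are read from conduction-interval curves before and during rising concentrations. Compound is a 10 mM aqueous stock diluted into Tyrode's. Each strip is used once as its own control. Readouts are percent change from control at 10 μM, plus the maximum change with its concentration.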
# Canis familiaris [15] = species on record: Canis familiaris; assay: In vitro electrophysiological evaluation in canine cardiac ventricular muscle reported as % change for the functional refractory period (FRP) concentration range of 0.1-100 uM; set-up: species or system Canis lupus familiaris, Muscle tissue
# Summary of the method: (§5)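 Canine right ventricle and papillary muscle strips in oxygenated Tyrode's solution, fitted with stimulating and recording electrodes. The extra-stimulus conduction-interval method was adapted for in vitro use. FRP and CT were read from a conduction-interval curve before and after various compound concentrations, and expressed as percent change from control. Compounds were taken from 10 mM deionized-water stock into Tyrode's. Each strip was used once as its own control.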
# Canis familiaris [16] = species on record: Canis familiaris; assay: In vitro electrophysiological evaluation in canine cardiac Purkinje fibres reported as percent change Vmax concentration range of 0.1-10 uM; type: functional; conditions: Canis lupus familiaris; Purkinje fiber
# Summary of the method: (§6)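 Canine cardiac Purkinje fibers, intracellular recording, paced at a basic cycle length of 1 s. APD95 and Vmax are recorded together across cumulative concentrations. Compound is a 10 mM aqueous stock diluted into Tyrode's solution. Each fiber is used once as its own control. Readouts are percent change from control at 10 μM, and the maximum change with the concentration where it occurred.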
# Canis familiaris [17] = species on record: Canis familiaris; assay: In vitro electrophysiological evaluation in canine cardiac ventricular muscle reported as % change for conduction time(CT) at 0.1-10 uM concentration range; Minimal (<IO%increase or a decrease in CT); type: functional, Canis lupus familiaris, Muscle tissue; summary of the method: as §4
# Canis familiaris [18] = species on record: Canis familiaris; assay: In vitro electrophysiological evaluation in canine cardiac ventricular muscle reported as maximum % change for functional refractory period (FRP) at 0.1-10 uM concentration range; set-up: species or system Canis lupus familiaris, Muscle tissue
# Canis familiaris [19] = species on record: Canis familiaris; assay: In vitro electrophysiological evaluation in canine cardiac ventricular muscle reported as maximum % change for conduction time(CT) at 0.1-100 uM concentration range; Minimal (<IO%increase or a decrease in CT); type: functional, Canis lupus familiaris, Muscle tissue; summary of the method: as §5
# Canis familiaris [20] = species on record: Canis familiaris; assay: In vitro electrophysiological activity in canine cardiac Purkinje fibres given as maximum % change for action potential duration at 0.1-100 uM concentration; type: functional, Canis lupus familiaris, Purkinje fiber
# Summary of the method: (§7)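 Canine cardiac Purkinje fibres, intracellular recording at 1 s basic cycle length, over cumulative concentration ranges. Compound 10 mM stock in deionized water diluted into Tyrode's. Each fibre used once as its own control. Value is the maximum % change from control in APD at 95% repolarization, with the concentration where it occurred; both values given if a biphasic response (>20% reversal) occurred.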
# Canis familiaris [21] = species on record: Canis familiaris; assay: In vitro electrophysiological activity in canine cardiac Purkinje fibres given as maximum % change for action potential duration at 0.1-10 uM concentration; type: functional, Canis lupus familiaris, Purkinje fiber; summary of the method: as §7
# Canis familiaris [22] = species on record: Canis familiaris; assay: In vitro electrophysiological evaluation in canine cardiac Purkinje fibres reported as % change for action potential duration at 1-100 uM concentration range; type: functional, Canis lupus familiaris, Purkinje fiber; summary of the method: as §6
# Canis familiaris [23] = species on record: Canis familiaris; assay: In vitro electrophysiological evaluation in canine cardiac Purkinje fibres reported as maximum percent change Vmax concentration range of 0.01-100 uM; […]; type: functional; conditions: Canis lupus familiaris; Purkinje fiber; summary of the method: as §6
# Canis familiaris [24] = species on record: Canis familiaris; assay: In vitro electrophysiological evaluation in canine cardiac Purkinje fibres reported as % change for action potential duration at 0.1-100 uM concentration range; type: functional, Canis lupus familiaris, Purkinje fiber
# Summary of the method: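 Canine cardiac Purkinje fibres, intracellular microelectrode recording, paced at a basic cycle length of 1 s. APD95 and Vmax read simultaneously. Compound: 10 mM stock in deionized water, diluted into Tyrode's solution, tested over the stated concentration range. Each fibre used once as its own control. Result is % change from control, given at 10 µM or as the maximum with its concentration. M = <10% decrease or an increase in Vmax.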
# Canis familiaris [25] = species on record: Canis familiaris; assay: In vitro electrophysiological evaluation in canine cardiac Purkinje fibres reported as % change for action potential duration at 0.01-100 uM concentration range; type: functional, Canis lupus familiaris, Purkinje fiber; summary of the method: as §6
smiles,measurement,setting,value
CCCCCCC[N+](CC)(CC)CCCCc1ccc(Cl)cc1.O=P([O-])(O)O [CLOFILIUM PHOSPHATE],CT,Canis familiaris [1],-7%
same,HR,Canis familiaris [2],-11%
same,HR,Canis familiaris [3],-2%
same,HR,Canis familiaris [4],-2%
same,L,Canis familiaris [5],23%
same,LV FRP,Canis familiaris [6],22%
same,LV FRP,Canis familiaris [7],2%
same,Mean blood pressure,Canis familiaris [8],-3%
same,Mean blood pressure,Canis familiaris [9],-11%
same,Mean blood pressure,Canis familiaris [10],4%
same,Mean blood pressure,Canis familiaris [11],-14%
same,Mean blood pressure,Canis familiaris [12],-7%
same,FRP,Canis familiaris [13],-3% and 14% and 7%
same,CT,Canis familiaris [14],<10%
same,FRP,Canis familiaris [15],11% and 5%
same,Vmax,Canis familiaris [16],-11%
same,CT,Canis familiaris [17],<10%
same,FRP,Canis familiaris [18],38%
same,CT,Canis familiaris [19],<10%
same,APD95,Canis familiaris [20],52% and 46%
same,APD95,Canis familiaris [21],52%
same,APD95,Canis familiaris [22],49% and 18%
same,Vmax,Canis familiaris [23],< 10%
same,APD95,Canis familiaris [24],48% and 46%
same,APD95,Canis familiaris [25],27% and 55%
